From ChEMBL document CHEMBL2385045, “Discovery of novel 4-(2-fluorophenoxy)quinoline derivatives bearing 4-oxo-1,4-dihydrocinnoline-3-carboxamide moiety as c-Met kinase inhibitors” (Bioorg Med Chem, 2013)

Experiments:
MKN-45 = test: Cytotoxicity against c-Met-dependent human MKN45 cells assessed as growth inhibition after 72 hrs by MTT assay; conditions: MKN-45, 72 h
SMMC-7721 = test: Cytotoxicity against c-Met-dependent human SMMC7721 cells assessed as growth inhibition after 72 hrs by MTT assay; assay type: functional, cell-based; conditions: SMMC-7721, 72 h
How it was run: (§1)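 Cells grown in MEM with 10% FBS. About 4×10³ cells/well were seeded and incubated 24 h at 37 °C, 5% CO₂, then exposed to compound for 72 h. MTT was added (terminal 5 µg/mL) for 4 h at 37 °C, and formazan was dissolved in DMSO. IC50 is the mean of three determinations.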

[1] = Cytotoxicity against c-Met-independent human H460 cells assessed as growth inhibition after 72 hrs by MTT assay; conditions: NCI-H460, 72 h
HT-29 = test: Cytotoxicity against c-Met-dependent human HT-29 cells assessed as growth inhibition after 72 hrs by MTT assay; conditions: HT-29, 72 h
A549 = test: Cytotoxicity against c-Met-dependent human A549 cells assessed as growth inhibition after 72 hrs by MTT assay; conditions: A549, 72 h
[2] = Cytotoxicity against c-Met-dependent human U87MG cells assessed as growth inhibition after 72 hrs by MTT assay; assay type: functional, cell-based, U-87MG ATCC; conditions: U-87 MG; how it was run: as §1

SMILES | IC50 (MKN-45) [nM] | IC50 (SMMC-7721) [nM] | IC50 [1] [nM] | IC50 (HT-29) [nM] | IC50 (A549) [nM] | IC50 [2] [nM]
COc1cc2c(Oc3ccc(NC(=O)c4nn(-c5c(Cl)cccc5Cl)c5ccccc5c4=O)cc3F)ccnc2cc1OCCCN1CCC(C)CC1 | 360 | 820 | 650 | 920 | 400 | 1040
COc1cc2c(Oc3ccc(NC(=O)c4nn(-c5ccc(F)c(F)c5)c5ccccc5c4=O)cc3F)ccnc2cc1OCCCN1CCCC1 | 350 | 590 | 640 | 1120 | 260 | 1060
COc1cc2c(Oc3ccc(NC(=O)c4nn(-c5ccccc5C(F)(F)F)c5ccccc5c4=O)cc3F)ccnc2cc1OCCCN1CCCCC1 | 27 | 1350 | 81 | 560 | 55 | 1160
COc1cc2c(Oc3ccc(NC(=O)c4nn(-c5cccc(C(F)(F)F)c5)c5ccccc5c4=O)cc3F)ccnc2cc1OCCCN1CCCCC1 | 270 | 330 | 1030 | 560 | 310 | 1620
COc1cc2c(Oc3ccc(NC(=O)c4nn(-c5ccccc5OC(F)(F)F)c5ccccc5c4=O)cc3F)ccnc2cc1OCCCN1CCOCC1 | 760 |  | 620 | 1120 | 480 | 1040
COc1cc2c(Oc3ccc(NC(=O)c4nn(-c5ccc(C)cc5)c5ccccc5c4=O)cc3F)ccnc2cc1OCCCN1CCC(C)CC1 | 1220 |  | 1990 | 2850 | 1050 | 
COc1cc2c(Oc3ccc(NC(=O)c4nn(-c5ccc(F)cc5)c5ccccc5c4=O)cc3F)ccnc2cc1OCCCN1CCC(C)CC1 | 170 | 930 | 890 | 460 | 150 | 1120
COc1cc2c(Oc3ccc(NC(=O)c4nn(-c5cc(C(F)(F)F)ccc5Cl)c5ccccc5c4=O)cc3F)ccnc2cc1OCCCN1CCCC1 | 170 |  | 610 | 1120 | 200 | 1420
COc1cc2c(Oc3ccc(NC(=O)c4nn(-c5ccccc5Cl)c5ccccc5c4=O)cc3F)ccnc2cc1OCCCN1CCCCC1 | 50 | 420 | 73 | 260 | 43 | 490
COc1cc2c(Oc3ccc(NC(=O)c4nn(-c5cccc(C(F)(F)F)c5)c5ccccc5c4=O)cc3F)ccnc2cc1OCCCN1CCCC1 | 190 | 630 | 1040 | 780 | 300 | 850
COc1cc2c(Oc3ccc(NC(=O)c4nn(-c5cccc(C(F)(F)F)c5)c5ccccc5c4=O)cc3F)ccnc2cc1OCCCN1CCC(C)CC1 | 160 |  | 550 | 1020 | 210 | 730
COc1cc2c(Oc3ccc(NC(=O)c4nn(-c5ccccc5Br)c5ccccc5c4=O)cc3F)ccnc2cc1OCCCN1CCC(C)CC1 | 280 |  | 830 | 1340 | 350 | 2160
COc1cc2c(Oc3ccc(NC(=O)c4nn(-c5c(Cl)cccc5Cl)c5ccccc5c4=O)cc3F)ccnc2cc1OCCCN1CCCCC1 | 390 |  | 770 | 1150 | 410 | 1360
COc1cc2c(Oc3ccc(NC(=O)c4nn(-c5c(Cl)cccc5Cl)c5ccccc5c4=O)cc3F)ccnc2cc1OCCCN1CCCC1 | 350 | 840 | 370 | 1050 | 350 | 1250
COc1cc2c(Oc3ccc(NC(=O)c4nn(-c5ccc(Br)cc5)c5ccccc5c4=O)cc3F)ccnc2cc1OCCCN1CCCCC1 | 450 | 840 | 400 | 1140 | 530 | 1600
COc1cc2c(Oc3ccc(NC(=O)c4nn(-c5cc(C)ccc5C)c5ccccc5c4=O)cc3F)ccnc2cc1OCCCN1CCCC1 | 420 |  | 2030 | 3050 | 1150 | 2470
COc1cc2c(Oc3ccc(NC(=O)c4nn(-c5ccccc5F)c5ccccc5c4=O)cc3F)ccnc2cc1OCCCN1CCC(C)CC1 | 580 | 950 | 290 | 780 | 330 | 1210
COc1cc2c(Oc3ccc(NC(=O)c4nn(-c5ccccc5Cl)c5ccccc5c4=O)cc3F)ccnc2cc1OCCCN1CCOCC1 | 10 | 920 | 10 | 240 | 30 | 1690
COc1cc2c(Oc3ccc(NC(=O)c4nn(-c5ccc(Cl)cc5Cl)c5ccccc5c4=O)cc3F)ccnc2cc1OCCCN1CCCCC1 | 590 |  | 1030 | 990 | 470 | 
COc1cc2c(Oc3ccc(NC(=O)c4nn(-c5ccc(C)cc5C)c5ccccc5c4=O)cc3F)ccnc2cc1OCCCN1CCCCC1 | 1850 |  | 1570 | 3560 | 1280 | 
COc1cc2c(Oc3ccc(NC(=O)c4nn(-c5ccccc5F)c5cc(F)ccc5c4=O)cc3F)ccnc2cc1OCCCN1CCOCC1 | 1540 |  | 2250 | 2950 | 2040 | 
COc1cc2c(Oc3ccc(NC(=O)c4nn(-c5cc(C)ccc5C)c5ccccc5c4=O)cc3F)ccnc2cc1OCCCN1CCOCC1 | 30 |  | 590 | 1150 | 750 | 1360
COc1cc2c(Oc3ccc(NC(=O)c4nn(-c5cccc(F)c5)c5ccccc5c4=O)cc3F)ccnc2cc1OCCCN1CCCCC1 | 140 | 2020 | 910 | 1880 | 110 | 2460
COc1cc2c(Oc3ccc(NC(=O)c4nn(-c5ccc(C)cc5)c5ccccc5c4=O)cc3F)ccnc2cc1OCCCN1CCOCC1 | 680 |  | 2100 | 3200 | 1100 | 1970
COc1cc2c(Oc3ccc(NC(=O)c4nn(-c5ccccc5C(F)(F)F)c5ccccc5c4=O)cc3F)ccnc2cc1OCCCN1CCOCC1 | 20 | 840 | 80 | 510 | 60 | 1480
COc1cc2c(Oc3ccc(NC(=O)c4nn(-c5ccccc5F)c5cc(F)ccc5c4=O)cc3F)ccnc2cc1OCCCN1CCCCC1 | 2790 |  | 3280 | 5070 | 3270 | 
COc1cc2c(Oc3ccc(NC(=O)c4nn(-c5ccccc5Cl)c5cc(F)ccc5c4=O)cc3F)ccnc2cc1OCCCN1CCC(C)CC1 | 1560 |  | 1250 | 1370 | 1050 | 
COc1cc2c(Oc3ccc(NC(=O)c4nn(-c5ccccc5Cl)c5cc(F)ccc5c4=O)cc3F)ccnc2cc1OCCCN1CCCCC1 | 1620 |  | 1510 | 2470 | 1820 | 
COc1cc2c(Oc3ccc(NC(=O)c4nn(-c5ccc(F)cc5Br)c5ccccc5c4=O)cc3F)ccnc2cc1OCCCN1CCCC1 | 1720 |  | 3650 | 2910 | 1030 | 
